Assay results: ChEMBL document CHEMBL1123064, “[1,4]Benzoxazine-2,3-diones as antiallergic agents” (J Med Chem, 1985)

Tests used:
Rattus norvegicus [1] = assay: Inhibition of antigen-induced […] at a dose of 25 mg/kg in passive cutaneous anaphylaxis in the male Sprague-Dawley rats; type: functional
How it was run: (§1)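 IgE antiserum was raised in male Sprague-Dawley rats with im ovalbumin/aluminum hydroxide plus ip B. pertussis. Naive rats were sensitized intradermally at dorsal sites (antiserum 1:20). After 48 h, groups of four received oral compound or vehicle (1% methylcellulose). 10 min later, iv challenge with 4 mg ovalbumin in 1% Evans blue; blued wheal areas measured at 30 min; Student's t test.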

Rattus norvegicus [2] = species on record: Rattus norvegicus; assay: Concentration required to inhibit antigen-induced release of histamine (AIR) by 50% from passively sensitized rat mast cells; type: functional, cell-based; conditions: read-out: I50
How it was run: (§2)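 Washed rat mast cells, passively sensitized in vitro with rat anti-ovalbumin serum, washed again, then challenged with ovalbumin; histamine release measured. Compounds dissolved in Me2SO (final 0.17%). I50 read from concentration-dependent inhibition; number of experiments in parentheses. DSCG positive control in every experiment.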

Rattus norvegicus [3] = assay: Effective dose against passive cutaneous anaphylaxis in rat when administered perorally.; type: functional; conditions: po; how it was run: as §1
Rattus norvegicus [4] = assay: Effective dose against passive cutaneous anaphylaxis when administered perorally.; type: functional; conditions: po; how it was run: as §1
Rattus norvegicus [5] = assay: Percent Inhibition of antigen-induced release of histamine at a dose of 50 mg/kg in passive cutaneous anaphylaxis in the male Sprague-Dawley rats; type: functional; how it was run: as §1
Rattus norvegicus [6] = species on record: Rattus norvegicus; assay: Concentration required to inhibit antigen-induced release of histamine (AIR) by 50% from passively sensitized rat mast cells at p<0.01; type: functional, cell-based; conditions: Mast cell, read-out: I50; how it was run: as §2
Rattus norvegicus [7] = assay: Effective dose against passive anaphylaxis in rat when administered intraperitoneally.; type: functional; conditions: ip
Rattus norvegicus [8] = assay: Inhibition of antigen-induced release of histamine at a dose of 50 mg/kg in passive cutaneous anaphylaxis in the male Sprague-Dawley rats; type: functional; how it was run: as §1
Rattus norvegicus [9] = assay: Effective dose against passive cutaneous anaphylaxis in rat when administered intraperitoneally.; type: functional; conditions: ip

| Compound | inhibition in vivo at 25 mg/kg (Rattus norvegicus [1]) | IC50 (Rattus norvegicus [2]) | inhibition in vivo at 50 mg/kg (Rattus norvegicus [5]) | other results |
| --- | --- | --- | --- | --- |
| O=c1[nH]c2cc(Cl)ccc2oc1=O | 14% |  |  |  |
| COc1ccc2oc(=O)c(=O)[nH]c2c1 | 21% | 15 µM |  |  |
| O=c1[nH]c2cc3[nH]c(=O)c(=O)oc3cc2oc1=O | 13% | 3 µM |  | ED50 (Rattus norvegicus [3]): > 125 mg/kg |
| O=c1[nH]c2cc(C(F)(F)F)ccc2oc1=O | 20% | 100 µM |  |  |
| O=c1[nH]c2cc3oc(=O)c(=O)[nH]c3cc2oc1=O | 0% | 1.2 µM |  | ED50 (Rattus norvegicus [3]): > 125 mg/kg |
| C=CCc1cc(OC)c2oc(=O)c(=O)[nH]c2c1 | 77% | 10 µM |  | ED50 (Rattus norvegicus [4]): 7 mg/kg |
| O=c1[nH]c2cc3ccccc3cc2oc1=O | 11% |  | 45% | IC50 (Rattus norvegicus [6]): 45 µM |
| O=c1[nH]c2cc3c(cc2oc1=O)CCCC3 | 15% | 10 µM |  | ED50 (Rattus norvegicus [3]): 96 mg/kg |
| COc1ccc2[nH]c(=O)c(=O)oc2c1 | 33% | 28 µM |  |  |
| COC(=O)c1cc(OC)c2oc(=O)c(=O)[nH]c2c1 | 35% | 3.4 µM |  |  |
| COc1cc2[nH]c(=O)c(=O)oc2cc1OC | 45% | 30 µM | 100% | ED50 (Rattus norvegicus [3]): 20 mg/kg |
| CCOC(=O)C(=O)Nc1ccc2oc(=O)c(=O)[nH]c2c1 |  | 60 µM |  |  |
| Cc1ccc2[nH]c(=O)c(=O)oc2c1 |  | 32 µM | 97% |  |
| COc1cccc2[nH]c(=O)c(=O)oc12 | 88% | 7 µM | 89% | ED50 (Rattus norvegicus [3]): 14 mg/kg |
| CCOC(=O)c1ccc2oc(=O)c(=O)[nH]c2c1 | 0% | 10 µM |  |  |
| O=c1[nH]c2ccccc2oc1=O |  | 42 µM | 70% |  |
| O=c1[nH]c2c(ccc3ccccc32)oc1=O |  | < 100 µM | 18% |  |
| N#Cc1ccc2[nH]c(=O)c(=O)oc2c1 |  | 15 µM |  | ED50 (Rattus norvegicus [7]): 23 mg/kg; inhibition in vivo at 50 mg/kg (Rattus norvegicus [8]): 14% |
| O=c1[nH]c2cc([N+](=O)[O-])ccc2oc1=O |  | 0.8 µM | 91% | inhibition in vivo at 50 mg/kg (Rattus norvegicus [8]): 24% |
| O=C(O)c1ccc2[nH]c(=O)c(=O)oc2c1 | 7% | 16 µM | 83% |  |
| O=c1[nH]c2ccc(O)cc2oc1=O |  | 170 µM |  |  |
| O=C([O-])c1cc(=O)c2c(OCC(O)COc3cccc4oc(C(=O)[O-])cc(=O)c34)cccc2o1.[Na+].[Na+] [CROMOLYN SODIUM] |  | 4.5 µM |  | ED50 (Rattus norvegicus [9]): 6 mg/kg |
